In ChEMBL document CHEMBL2062497, “Syntheses and in vitro evaluation of decalinvesamicol analogues as potential imaging probes for vesicular acetylcholine transporter (VAChT)” (Bioorg Med Chem, 2012):

Experiments:
[1] = molecular target: T1, Vesicular acetylcholine transporter (Rattus norvegicus, UniProt Q62666); experiment: Binding affinity to VAChT in rat cerebral membrane; type: cell membranes
T1 sequence (Q62666 whole entry): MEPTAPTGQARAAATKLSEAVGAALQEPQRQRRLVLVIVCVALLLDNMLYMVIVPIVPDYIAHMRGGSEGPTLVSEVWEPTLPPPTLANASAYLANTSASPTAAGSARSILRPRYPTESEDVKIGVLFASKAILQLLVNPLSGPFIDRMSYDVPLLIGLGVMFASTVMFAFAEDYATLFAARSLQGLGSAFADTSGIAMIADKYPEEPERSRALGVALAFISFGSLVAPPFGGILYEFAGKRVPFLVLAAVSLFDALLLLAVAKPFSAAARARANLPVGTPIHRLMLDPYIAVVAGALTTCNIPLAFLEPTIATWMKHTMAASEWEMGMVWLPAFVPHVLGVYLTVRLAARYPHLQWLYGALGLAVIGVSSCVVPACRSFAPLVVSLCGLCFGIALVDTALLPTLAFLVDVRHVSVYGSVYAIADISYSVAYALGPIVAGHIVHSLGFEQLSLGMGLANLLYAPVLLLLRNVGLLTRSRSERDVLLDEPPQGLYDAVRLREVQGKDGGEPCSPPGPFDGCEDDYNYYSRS

[2] = Displacement of [3H]DTG from sigma2 receptor in Sprague-Dawley rat liver membrane after 90 mins by liquid scintillation counting in presence of pentazocine; type: cell membranes
In short: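 Sigma-2 assay: rat liver membranes (male Sprague-Dawley) with [3H]DTG (Kd 22.3 nM) plus pentazocine to mask sigma-1. Displacers at 1.0×10^-10–10^-5 M in 50 mM Tris-HCl pH 7.8, quadruplicate. Incubated 37 °C for 90 min, then filtered and scintillation counted. Three independent experiments; Ki via IC50/(1 + C/Kd).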

[3] = molecular target: Sigma non-opioid intracellular receptor 1 (Rattus norvegicus, UniProt Q9R0C9); experiment: Displacement of (+)-[3H]pentazocine from sigma1 receptor in Sprague-Dawley rat cerebral membrane after 90 mins by liquid scintillation counting
Chain of Sigma non-opioid intracellular receptor 1 (Q9R0C9 whole entry): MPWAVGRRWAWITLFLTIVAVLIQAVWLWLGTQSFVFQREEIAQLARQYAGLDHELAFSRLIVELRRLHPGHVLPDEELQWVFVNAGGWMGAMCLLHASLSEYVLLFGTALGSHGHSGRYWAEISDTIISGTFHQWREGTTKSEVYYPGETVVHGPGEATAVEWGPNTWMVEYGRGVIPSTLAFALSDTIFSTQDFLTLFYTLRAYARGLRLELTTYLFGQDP

[4] = molecular target: T1, Vesicular acetylcholine transporter; experiment: Displacement of [125I]O-iodo-trans-decalinvesamicol from VAChT in Sprague-Dawley rat cerebral membrane after 1 hr by gamma counting
In short: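 Male Sprague-Dawley cerebral membranes were incubated with 5 nM radioiodinated tracer and each ligand at 10^-10–10^-5 M in 50 mM Tris-HCl pH 7.8, quadruplicate. Nonspecific binding was taken with excess unlabelled ligand. Incubation was 37 °C for 1 h, then ice quench, PEI-soaked filter harvest and gamma counting.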

[5] = molecular target: T1, Vesicular acetylcholine transporter; experiment: Displacement of (-)-[3H]vesamicol from VAChT in Sprague-Dawley rat cerebral membrane after 60 mins by liquid scintillation counting in presence of DTG
[6] = molecular target: T1, Vesicular acetylcholine transporter; experiment: Binding affinity to VAChT in Sprague-Dawley rat cerebral membrane after 1 hr by gamma counting in presence of haloperidol
In short: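 Saturation binding of [¹²⁵I]-labelled radioligand (0.1–10 nM) to cerebral membranes from male 8-week Sprague-Dawley rats (sucrose homogenate, differential centrifugation), with 100 nM haloperidol masking σ receptors. Incubated in 50 mM Tris–HCl pH 7.8 for 1 h at 37 °C, in quadruplicate. Filtered and washed, then gamma counted. Specific binding is total minus nonspecific; Kd and Bmax come from the saturation curve and Scatchard plot.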

[7] = n-octanol-water partition coefficient, log P at 0.51 MBq after 5 mins by gamma counting; type: physicochemical
In short: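 Tracer (0.51 MBq) partitioned between n-octanol and 0.1 M phosphate buffer pH 7.4 (n = 4). Vortexed 5 min at room temperature, then centrifuged 10 min at 2000g. Four samples per layer were gamma counted. logP = log10(octanol/aqueous radioactivity). Three independent experiments.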

Brain = experiment: Drug uptake in Sprague-Dawley rat brain at 185 kBq, iv at 10 mins by gamma counting; type: ADME, organism-based; details: in vivo
In short: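 Male Sprague-Dawley rats (8 weeks, 250–300 g, n = 4) got radioiodinated tracer, 185 kBq, by tail-vein injection. Sacrificed at 10 min. Whole brains were weighed and gamma counted, expressed as %ID/g.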

SMILES	Ki [2] [nM]	Ki [4] [nM]	further results
O[C@@H]1CCCCC1N1CCC(c2ccccc2[125I])CC1 (some centres not stated)			Kd [1]: 17.4 nM
OC1CCCCC1N1CCC(c2ccccc2)CC1 (configuration not stated)	86.7		
OC1C[C@@H]2CCCC[C@H]2CC1N1CCC(c2ccccc2I)CC1 (relative stereo)	119	28.6	Ki [3]: 242 nM; Ki [5]: 20.5 nM
OC1C[C@@H]2CCCC[C@H]2CC1N1CCC(c2ccccc2Br)CC1 (relative stereo)	138	9.3	Ki [3]: 151 nM; Ki [5]: 13.8 nM
OC1C[C@@H]2CCCC[C@H]2CC1N1CCC(c2ccccc2)CC1 (relative stereo)	68.3		Ki [3]: 74.1 nM
OC1C[C@@H]2CCCC[C@H]2CC1N1CCC(c2ccccc2[125I])CC1 (relative stereo)			Kd [6]: 1.73 nM; logP at 5 min [7]: 2.46; Drug uptake (Brain): 0.45 % ID/g
CC(C)=CCN1CC[C@]2(C)c3cc(O)ccc3C[C@H]1[C@H]2C [(+)-PENTAZOCINE]		> 10000	
Cc1ccccc1NC(=N)Nc1ccccc1C [DITOLYLGUANIDINE]	31.7	1130	
O=C(CCCN1CCC(O)(c2ccc(Cl)cc2)CC1)c1ccc(F)cc1 [HALOPERIDOL]	51.6		
O=C(c1ccc(F)cc1)C1CCN(CCn2c(=O)[nH]c3ccccc3c2=O)CC1 [KETANSERIN]		> 10000	
NC[C@H](O)c1ccc(O)c(O)c1 [NOREPINEPHRINE]		> 10000	
O=C(CCCN1CCC2(CC1)C(=O)NCN2c1ccccc1)c1ccc(F)cc1 [SPIPERONE]		1030	
